The list is not random: actives were taken first. Their share in the collection is about 2.9%.
Wee1 stabilizer: inhibitors of human Wee1 degradation; reporter increase, % at 5 µM; HeLa Luc-Wee1K328M stability, luciferase luminescence; 100% = proteasome inhibitor MG132 effect; AID 1321; actives 1.2% (n = 220,000); P30291;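 active means activation above the mean of all tested compounds plus 3 SD, set per screening run, cut at about 8.8% in these data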;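 further: cells exposed to compound for 20 h before luminescence read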
Runt-SMMHC FRET: inhibitors of human RUNX1 Runt domain binding to CBFb-SMMHC; Q01196+Q13951; Cerulean-Runt/Venus-CBFb-SMMHC FRET ratio 530/480, 1 h; inhibition, % at 20 µM; actives 0.74% (n = 220,000); AID 1434;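 active means mean inhibition across duplicate retests at 20 µM reaching about 50%, limit read from the data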;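 further: inhibitors lower the FRET ratio by blocking Runt binding to CBFb-SMMHC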
Target sequence (Q01196 whole entry, looked up, the tested form may be a part): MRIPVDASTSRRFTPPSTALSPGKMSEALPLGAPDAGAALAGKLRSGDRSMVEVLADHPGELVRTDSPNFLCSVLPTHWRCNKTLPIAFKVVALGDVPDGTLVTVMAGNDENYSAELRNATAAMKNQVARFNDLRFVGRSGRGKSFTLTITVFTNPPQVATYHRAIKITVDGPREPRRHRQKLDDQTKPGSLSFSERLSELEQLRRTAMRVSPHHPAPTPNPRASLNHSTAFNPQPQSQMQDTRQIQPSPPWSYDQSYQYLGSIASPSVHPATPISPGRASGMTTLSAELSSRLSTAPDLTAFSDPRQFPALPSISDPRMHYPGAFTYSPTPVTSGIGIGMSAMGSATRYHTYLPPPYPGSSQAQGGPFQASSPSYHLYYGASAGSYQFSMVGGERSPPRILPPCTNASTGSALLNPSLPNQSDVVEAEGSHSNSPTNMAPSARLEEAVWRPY
Target sequence (Q13951 whole entry, looked up, the tested form may be a part): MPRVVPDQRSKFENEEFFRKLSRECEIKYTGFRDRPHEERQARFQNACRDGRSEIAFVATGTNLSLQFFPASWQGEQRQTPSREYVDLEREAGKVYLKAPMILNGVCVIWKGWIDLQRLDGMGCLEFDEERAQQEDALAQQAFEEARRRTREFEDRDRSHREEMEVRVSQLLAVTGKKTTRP
RanGTP-Impb inh: inhibitors of RanGTP-importin-beta interaction, primary screen, biochemical, FRET, CFP-Ran, YFP-importin-beta, homogeneous; cell-free CFP-Ran/YFP-importin-beta FRET ratio; inhibition, % (concentration not given with the values); actives 1.1% (n = 300,000); AID 2216;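 active means more than half of the replicate wells show a fall in the fluorescence ratio signal beyond about 16%, limit read from the data, passing the limit was not always enough; inconclusive means exactly half of the replicate wells pass the set limit; inactive means fewer than half of replicates pass the limit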
AI-2 QS mod: modulators of Vibrio harveyi AI-2 quorum sensing system. AID 2094. Vibrio harveyi JMH597 AI-2 luminescence/OD600 ratio, 9 h; stronger effect = lower value; strain lacks LuxN and CqsS sensors; 0 = neutral-control median. activity change, % at 7.5 µM. actives 0.4% (n = 300,000); in the data active means activity change below about -75%, passing the limit was not always enough; inconclusive means no clear call, values can overlap the other calls;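 further: luminescence divided by OD600 gain over 9 h not by final OD600 alone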
proKLK7 act: activates the human kallikrein-7 zymogen; P49862; purified proKLK7, EDANS-DABCYL substrate fluorescence; 100% is mature enzyme control, 0% vehicle; activation, % at 7 µM; actives 0.9% (n = 370,000); AID 652039;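 active means activation above the mean of all tested compounds plus 3 SD, computed per campaign excluding outliers beyond control limits, cut at about 13% in these data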
Runt-CBFb FRET: Runt domain-CBFb interaction inhibition; Cerulean-Runt/Venus-CBFb FRET ratio 530/480, 1 h; inhibition, % at 20 µM; actives 0.46% (n = 220,000);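 active means inhibition over about 50% at 20 µM in the single-dose screen, limit read from the data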
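Schedule: protein complex preformed 1 h, compound exposure 1 h, room temperature, dark; test system: Cerulean-labeled Runt domain protein; amount: 100 nM per protein; buffer or medium: Tris 50 mM pH 7.5, KCl, K2SO4, 0.01% BSA; read-out: loss of energy transfer signal; detection: FRET fluorescence; controls: 5 µM unlabeled CBFb as full-inhibition high control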
proKLK7 act conf: proKLK7 activation, confirmation; activation, % at 7 µM; shares compounds with proKLK7 act; purified proKLK7, EDANS-DABCYL substrate fluorescence; scaled: vehicle 0, mature enzyme 100; actives 68% (n = 3,200);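 active means activation, as change over the incubation, above the mean of all tested compounds plus 3 SD, cut at about 13% in these data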
EDANS-DABCYL int: optically interferes with EDANS-DABCYL signal, flagging KLK7 hits; activation, % at 7 µM; AID 686952; EDANS-DABCYL substrate fluorescence interference, no enzyme, 4 h; solvent 0%, active enzyme control 100%; shares compounds with proKLK7 act; actives 80% (n = 3,200);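 active means activation above the all-compound mean plus 3 SD, ignoring values outside control-based bounds, cut at about 4.8% in these data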;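 further: value is the 4 h activation minus the activation read at time zero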
K7 EDANS ctr: optically interferes with EDANS-DABCYL fluorescence, kallikrein-7 activator counter-screen. shares compounds with proKLK7 act. EDANS-DABCYL peptide fluorescence interference, no enzyme. EC50, µM. actives 20% (n = 250);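 active means compounds that raise the fluorescence signal in this interference counterscreen, with EC50 at or below 10 µM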;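 further: intact quenched peptide substrate alone read at 355 nm excitation and 520 nm emission; signal is fluorescence gain from T0 to T4 after four hours at room temperature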
Hits are given with their value; . = inactive; ? = inconclusive; / = no result given.

SMILES	Wee1 stabilizer	Runt-SMMHC FRET	RanGTP-Impb inh	AI-2 QS mod	proKLK7 act	Runt-CBFb FRET	proKLK7 act conf	EDANS-DABCYL int	others
O=C(C[C@H]1C[C@H](C(=O)N2CCCCC2)[C@@]2(CCc3ccccc3)c3[nH]c4cc(-c5ccco5)ccc4c3CCN2C1=O)NCCN1CCOCC1	/	/	/	/	22	/	17	5.7	K7 EDANS ctr=8.6
CCOC(=O)c1nn(-c2ccccc2)c(=O)c(C#N)c1C	.	.	.	.	.	.	/	/
O=C(NCCCN1CCOCC1)c1cc2c(=O)[nH]c3ccccc3c2s1	.	.	.	.	14	.	.	12
CC1CCN(CCCNC(=O)c2coc3nc4ccccc4nc23)CC1	.	.	.	.	49	.	64	69
COc1ccc2c(c1)[C@@]1(NCCc3c1[nH]c1ccc(OC)cc31)C(=O)N2	/	/	/	/	.	/	/	/
CCN(CC)S(=O)(=O)c1ccc(S(=O)(=O)N2CCC(N3CCCCC3)CC2)cc1	/	/	.	.	.	/	/	/
CCCn1c(N)c(N(CCOC)C(=O)c2ccc(S(=O)(=O)N3CCOCC3)cc2)c(=O)[nH]c1=O	/	/	/	/	.	/	/	/
Cc1ccc(S(=O)(=O)NC(C(=O)N2CCOCCOCCOCC2)c2ccccc2)cc1 (configuration not stated)	.	.	.	.	.	.	/	/
Cc1ccc(NC(=O)Nc2ccc(Cl)c(Cl)c2)nc1	/	/	.	.	.	/	/	/
CCN(CC)CCn1c2c(c(SCC(=O)Nc3nccs3)nc1=O)CCCC2	/	/	.	.	.	/	/	/
N#Cc1cc2c(=O)n3ccccc3nc2n(-c2ccccc2Cl)c1=O	.	90	136	.	31	.	32	36
O=C(Cc1ccccc1)Nc1ccc2oc(-c3cccnc3)nc2c1	.	.	?	.	22	.	.	.
CNC(C)C#Cc1ccc2oc3cccc(OC)c3c(=O)c2c1 (configuration not stated)	/	/	.	.	34	/	.	12
CNC(C)C#Cc1ccc2oc3cc(C)c(C)cc3c(=O)c2c1 (configuration not stated)	/	/	.	.	.	/	/	/
CSCCC(NS(=O)(=O)c1ccccc1)C(=O)OCc1cc(=O)oc2cc(O)ccc12 (configuration not stated)	/	/	?	.	435	/	498	529
Cc1cc(=O)oc2c3c(cc(OCC(=O)NC(C)C)c12)OC(C)(C)CC3	/	/	.	.	23.1	/	47.1	63.2
COc1cc2c(cc1OC)CN(c1ccc3ccccc3n1)CC2	/	/	.	.	42	/	70	80
CSc1nc2c(cc1C#N)C(=O)CC(C)(C)C2	.	.	.	.	.	.	/	/
CN(C)C(=O)COc1ccc2cc(-c3ccccc3)c(=O)oc2c1	.	.	.	.	33	.	66	74
COC(=O)C1=C(C)N(Cc2ccc(C(F)(F)F)cc2)C(=NCc2ccccc2)NC1c1ccccc1 (configuration not stated)	/	/	/	/	.	/	/	/
Cc1ccc(NC2=CC(=O)CC(C)(C)C2)cc1C	.	.	.	.	.	.	/	/
Cc1[nH]c2ccccc2c1CC(=O)Nc1ccc(Nc2cccnc2)c(-c2ccc(OC(F)(F)F)cc2)c1	/	/	/	/	.	/	/	/
COCCCn1c(=N)c(C(=O)NCC2CCCO2)cc2c(=O)n3cccc(C)c3nc21 (configuration not stated)	.	60	177	.	121	.	61	71
COc1ccc(/C=C/C(=O)c2ccccc2)cc1COc1ccccc1F	.	.	.	.	263	.	.	80
COc1ccc(/C=N/NC(=O)c2cc(-c3ccccc3)nc3ccccc23)c(OC)c1	/	/	.	.	275	/	171	220
SMILES	Wee1 stabilizer	Runt-SMMHC FRET	RanGTP-Impb inh	AI-2 QS mod	proKLK7 act	Runt-CBFb FRET	proKLK7 act conf	EDANS-DABCYL int	others
COCCCNC(=O)C[C@H]1C[C@H](C(=O)N2CCOCC2)[C@@]2(C)c3[nH]c4cc(-c5ccco5)ccc4c3CCN2C1=O	/	/	/	/	82	/	95	130
Cc1ccc2nc3c(cc(C(=O)NCC4CCCO4)c(=N)n3C3CCCC3)c(=O)n2c1 (configuration not stated)	/	/	194	/	81	/	72	81
N#CCCn1cc(/C=N/N=C2\NC(=O)C(CC(=O)O)S2)c(-c2ccc(F)cc2)n1 (configuration not stated)	.	.	.	.	.	.	/	/
O=C(O)CCCCCNS(=O)(=O)c1ccc2c3c(cccc13)C(=O)N2	/	/	.	.	63	/	61	69
O=C(Cn1cccc1C(=O)c1ccccc1)NCc1cccc(Cl)c1	.	.	.	.	.	.	/	/
O=C(Nc1ccc2c(c1)OCO2)c1cc(-c2cccc(O)c2)on1	/	/	.	.	.	/	/	/
CCN(CC)Cc1c(O)ccc2c(=O)c(-c3ccccc3Cl)coc12	/	/	.	.	40	/	67	62
N#CC1=C(N)SC(N)=C(C#N)C1c1c(Cl)cccc1Cl	.	.	.	.	.	.	/	/
COc1ccc(NC(=S)N(CCN2CCOCC2)Cc2cc3cc4c(cc3[nH]c2=O)OCCO4)cc1	.	.	.	.	.	.	/	/
CC(C)c1cc(NCC2CCCO2)n2c(nc3ccccc32)c1C#N (configuration not stated)	.	.	.	.	21	.	.	.
COc1cc2cc(C(=O)NC(C)c3cccc4ccccc34)c(N)nc2cc1OC (configuration not stated)	/	/	/	/	.	/	/	/
O=C(CCc1ccccc1)Nc1sc2c(c1C(=O)O)CCCC2	/	/	.	.	.	/	/	/
CCc1cc2c(=O)c(-c3cscn3)coc2c(CN(C)C)c1O	.	.	.	.	30	.	63	71
COCCCn1c(=N)c(C(=O)NCC2CCCO2)cc2c(=O)n3ccccc3nc21 (configuration not stated)	.	65	172	.	33	.	.	15
CNc1cncc(-c2ccc(O)cc2)n1	/	/	/	/	41	/	19	19
CCOc1ccccc1Oc1coc2cc(OC(=O)c3ccco3)ccc2c1=O	.	.	.	.	96	.	264	235
COC(=O)C1=C(C)N(Cc2ccc(C(F)(F)F)cc2)C(=NCc2ccccc2C(F)(F)F)NC1c1ccccc1C(F)(F)F (configuration not stated)	/	/	/	/	.	/	/	/
NC(=O)c1c(NC(=O)c2ccc([N+](=O)[O-])o2)sc2c1CCCC2	/	/	.	.	.	/	/	/
C[C@H]1[C@H](c2ccccc2)Oc2ccc(Cl)cc2S(=O)(=O)N1C[C@@H]1CCCN1C(=O)OC(C)(C)C	/	/	/	/	.	/	/	/
N#Cc1cc2ccc(N3CCOCC3)cc2cc1C#N	.	.	35	.	34	.	.	.
COc1ccc(CNC(=O)COc2cc3c(c4oc(=O)cc(C)c24)CCC(C)(C)O3)cc1	/	/	.	.	.	/	/	/
CCCOc1ccc2cc(-c3ccccn3)c(=O)oc2c1	.	.	.	.	25	.	55	67
O=C(C=Cc1cccs1)c1ccc(Cl)s1	/	/	/	/	.	/	/	/

Screening results (PubChem BioAssay)
